Peptide text beside a SMILES is read from it.
Legend:
HepG2 cells [1] = assay: Mitochondrial accumulation, fluorescence imaging with MitoTracker; type: cell-based; conditions: Flag-(C16)2, 48h
HeLa cells [2] = assay: Cell viability / cytotoxicity; type: cell-based; conditions: Flag-(C16)2 alone, 48h
Method in brief: (§1)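 HeLa and HepG2 grown in MEM with 10% (vol/vol) FBS and 0.5% (vol/vol) each penicillin and streptomycin, at 37 °C under 5% CO2. IC50 taken on the 2nd day of exposure to the test compound. Means ± SD from n > 3 independent experiments; significance by t-test.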

AML12 cells = assay: Cell viability / cytotoxicity; type: cell-based
[3] = system: cytochrome c in HeLa cells; assay: Cytochrome c in cytosol, Western blot; type: cell-based; conditions: different concentration, Figure S17
Method in brief: (§2)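 Cells were exposed to the test compound for 48 h (HepG2: 100, 50, 25 and 0 μM). The cytosol fraction was blotted for cytochrome c. Protein was quantified by Coomassie, and 20 μg per lane was run on SDS-PAGE and transferred to PVDF. Bands were quantified by densitometry. Data are means ± SD, n > 3, t-test.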

HS-5 cells [4] = assay: Cell viability / cytotoxicity; type: cell-based
HeLa cells [5] = assay: Mitochondrial membrane potential by Rhodamine 123; type: cell-based; conditions: 48h, Rhodamine 123, Figure S15
HepG2 cells [6] = assay: Cell viability / cytotoxicity; type: cell-based
Method in brief: as §1

Self-assembly = type: physicochemical; conditions: 50 μM
[7] = Critical micelle concentration; type: physicochemical; conditions: Figure S6
HepG2 cells [8] = assay: Mitochondrial membrane potential by Rhodamine 123; type: cell-based; conditions: 50 μM, 48 h
enterokinase (ENTK) = enterokinase (ENTK) (Homo sapiens, UniProt P98073); assay: Enzymatic cleavage by ENTK; type: biochemical; conditions: Flag-(C16)2 at 200 μM (above CMC), Figure S7D
Sequence of enterokinase (ENTK) (P98073 whole entry, species assumed): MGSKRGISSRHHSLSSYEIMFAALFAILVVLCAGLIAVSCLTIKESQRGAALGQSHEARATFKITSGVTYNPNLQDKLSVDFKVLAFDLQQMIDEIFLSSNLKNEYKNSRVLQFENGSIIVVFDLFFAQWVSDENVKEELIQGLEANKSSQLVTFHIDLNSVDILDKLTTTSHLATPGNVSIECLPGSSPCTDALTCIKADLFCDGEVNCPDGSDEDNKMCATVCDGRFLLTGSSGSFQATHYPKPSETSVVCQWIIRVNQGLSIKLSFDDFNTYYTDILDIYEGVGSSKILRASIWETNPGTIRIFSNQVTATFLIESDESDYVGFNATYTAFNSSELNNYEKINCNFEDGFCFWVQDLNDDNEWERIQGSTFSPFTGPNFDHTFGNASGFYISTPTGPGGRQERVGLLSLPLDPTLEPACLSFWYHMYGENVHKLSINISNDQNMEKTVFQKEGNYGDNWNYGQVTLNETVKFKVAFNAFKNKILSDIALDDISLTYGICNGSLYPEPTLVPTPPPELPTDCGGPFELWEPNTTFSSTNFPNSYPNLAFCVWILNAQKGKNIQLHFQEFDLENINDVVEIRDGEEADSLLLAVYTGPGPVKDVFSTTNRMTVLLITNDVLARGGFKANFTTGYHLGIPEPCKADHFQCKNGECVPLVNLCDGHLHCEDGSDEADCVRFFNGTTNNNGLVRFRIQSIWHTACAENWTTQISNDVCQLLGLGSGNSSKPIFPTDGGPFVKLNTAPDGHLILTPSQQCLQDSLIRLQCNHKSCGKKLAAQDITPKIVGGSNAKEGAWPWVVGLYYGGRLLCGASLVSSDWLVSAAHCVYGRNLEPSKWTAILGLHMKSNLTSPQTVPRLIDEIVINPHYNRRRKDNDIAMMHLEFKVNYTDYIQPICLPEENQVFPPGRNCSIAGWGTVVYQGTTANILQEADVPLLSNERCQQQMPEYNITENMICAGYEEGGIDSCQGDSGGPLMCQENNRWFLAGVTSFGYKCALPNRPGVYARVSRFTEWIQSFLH

Drug loading efficiency = type: physicochemical; conditions: determined from the LE%
[9] = system: cytochrome c in HepG2 cells; assay: Cytochrome c in cytosol, Western blot; type: cell-based; conditions: 100, 50, 25 μM, 48 h
Method in brief: as §2

[10] = Solubility of the enzymatic product; type: physicochemical; conditions: direct suspension of the enzymatic product
HS-5 cells [11] = assay: Multidrug resistance; type: cell-based; conditions: normal cell line, Figure S5

CCCCCCCCCCCCCCCCNC(=O)CC[C@H](NC(=O)CNC(=O)[C@H](CCCCN)NC(=O)[C@H](CC(=O)O)NC(=O)[C@H](CC(=O)O)NC(=O)[C@H](CC(=O)O)NC(=O)[C@H](CC(=O)O)NC(=O)[C@H](CCCCN)NC(=O)[C@H](Cc1ccc(O)cc1)NC(=O)[C@@H](N)CC(=O)O)C(=O)NCCCCCCCCCCCCCCCC [Flag-(C16)2] (HELM PEPTIDE1{D.Y.K.D.D.D.D.K.G.E.[CCCCCCCCCCCCCCCCN[*:1]]}|CHEM1{[CCCCCCCCCCCCCCCCN[*:1]]}$PEPTIDE1,CHEM1,10:R3-1:R1$$$V2.0)
mitochondrial morphology, HepG2 (HepG2 cells [1]): fragmental mitochondria | cell viability, HeLa (HeLa cells [2]): decrease of cell viability | cell death, AML12 (AML12 cells): hardly induces cell death | cytochrome c in the cytosol, HeLa [3]: increased cytochrome c | cell death, HS-5 (HS-5 cells [4]): hardly induces cell death | mitochondrial membrane potential, HeLa (HeLa cells [5]): reduced mitochondrial membrane potential | cell viability, HepG2 (HepG2 cells [6]; Flag-(C16)2 alone, 48h): decrease of cell viability | self-assembly after adding ENTK (Self-assembly; ENTK, 24 h, 37 °C, static light scattering): larger micelle-like aggregates | self-assembly in solution (Self-assembly; before ENTK): self-assembles into nanoparticles | critical micelle concentration (CMC) [7]: 43 µM | mitochondrial membrane potential, HepG2 (HepG2 cells [8]): reduced mitochondrial membrane potential | hydrolysis by ENTK (enterokinase (ENTK)): hydrolyzes | encapsulation capacity (EC) (Drug loading efficiency): 66.7 μg CLRP in per mg Flag-(C16)2 micelles | cytochrome c in the cytosol, HepG2 [9]: increased cytochrome c

Gly-Glu-(C16)2
solubility [10]: poor solubility

O=C(N[C@H](CO)[C@H](O)c1ccc([N+](=O)[O-])cc1)C(Cl)Cl [CLRP, chloramphenicol, reference compound]
change of MDR, HS-5 (HS-5 cells [11]): Neither CLRP nor CLRP mixed with Flag-(C16)2 significantly change the MDR | cell viability, HepG2 (HepG2 cells [6]; free CLRP alone, Figure 2A): hardly suppresses the viability

Source: article PMC7316614 (ACS nano, 2020)
